ChEMBL document CHEMBL4680326, “Hit-to-lead optimization on aryloxybenzamide derivative virtual screening hit against SIRT” (Bioorg Med Chem, 2021)

Assays:
[1] = target: T1, NAD-dependent protein deacetylase sirtuin-1 (Homo sapiens) (UniProt Q96EB6); assay: Inhibition of recombinant N-terminal tagged human SIRT1 expressed in Escherichia coli at 100 uM using Fluor De Lys SIRT1 as substrate preincubated for 30 mins followed by substrate addition and measured after 1 hr in presence of NAD+ by fluorescence assay relative to control; settings: time 90.0 min
T1 sequence (whole entry): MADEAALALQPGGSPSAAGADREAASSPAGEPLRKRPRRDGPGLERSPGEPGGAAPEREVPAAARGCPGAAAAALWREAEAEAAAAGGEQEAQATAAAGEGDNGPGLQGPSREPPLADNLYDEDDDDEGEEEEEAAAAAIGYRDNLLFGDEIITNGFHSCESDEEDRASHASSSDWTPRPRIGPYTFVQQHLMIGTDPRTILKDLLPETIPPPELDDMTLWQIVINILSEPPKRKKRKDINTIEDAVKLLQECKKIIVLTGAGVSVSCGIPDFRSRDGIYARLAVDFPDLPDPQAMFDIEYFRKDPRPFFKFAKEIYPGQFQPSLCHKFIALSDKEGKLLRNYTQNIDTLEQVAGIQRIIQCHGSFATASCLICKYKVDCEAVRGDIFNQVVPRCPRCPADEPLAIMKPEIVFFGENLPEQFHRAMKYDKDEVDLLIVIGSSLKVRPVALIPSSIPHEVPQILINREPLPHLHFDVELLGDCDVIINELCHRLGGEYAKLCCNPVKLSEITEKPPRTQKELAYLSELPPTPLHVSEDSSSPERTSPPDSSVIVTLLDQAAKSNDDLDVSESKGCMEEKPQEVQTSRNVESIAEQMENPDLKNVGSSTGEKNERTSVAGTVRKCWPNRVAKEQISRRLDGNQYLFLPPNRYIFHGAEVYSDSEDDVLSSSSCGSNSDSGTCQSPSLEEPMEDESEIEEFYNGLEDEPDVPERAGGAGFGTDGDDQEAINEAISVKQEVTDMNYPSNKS
Outline: (§1)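 Human recombinant SIRT enzyme and compound (1% v/v final DMSO) in SIRT assay buffer were preincubated at 37 °C for 30 min. NAD⁺ and Fluor de Lys deacetylase substrate were then added. Fluorescence was read at excitation 360 nm, emission 460 nm. % inhibition was taken from inhibited wells relative to control wells.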

MCF7 [2] = assay: Cytotoxicity against human MCF7 cells assessed as reduction in cell viability measured after 48 hrs by MTT assay; type: functional, cell-based; settings: MCF7, 48 h
Outline: (§2)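 MCF-7 cells were grown in DMEM with 10% FBS and 1% penicillin–streptomycin to 70% confluency. 180 µl of a 5 × 10⁴ cells/ml suspension was seeded per well and held 24 h at 37 °C in 5% CO₂. Cells were exposed to 1, 10, 25, 50, 100 or 200 µM, then treated with MTT (5 mg/ml) for 4 h and read at 540 nm. Untreated cells served as control. Done in triplicate; IC50 from linear regression of concentration vs % viable cells.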

MCF7 [3] = assay: Cytotoxicity against human MCF7 cells assessed as reduction in cell viability measured after 72 hrs by MTT assay; type: functional, cell-based; settings: MCF7, 72 h; outline: as §2
[4] = target: T2, NAD-dependent protein deacetylase sirtuin-2 (Homo sapiens) (UniProt Q8IXJ6); assay: Inhibition of recombinant N-terminal tagged human SIRT2 expressed in Escherichia coli at 100 uM using Fluor De Lys SIRT2 as substrate preincubated for 30 mins followed by substrate addition and measured after 1 hr in presence of NAD+ by fluorescence assay relative to control; settings: time 90.0 min; outline: as §1
T2 sequence (whole entry): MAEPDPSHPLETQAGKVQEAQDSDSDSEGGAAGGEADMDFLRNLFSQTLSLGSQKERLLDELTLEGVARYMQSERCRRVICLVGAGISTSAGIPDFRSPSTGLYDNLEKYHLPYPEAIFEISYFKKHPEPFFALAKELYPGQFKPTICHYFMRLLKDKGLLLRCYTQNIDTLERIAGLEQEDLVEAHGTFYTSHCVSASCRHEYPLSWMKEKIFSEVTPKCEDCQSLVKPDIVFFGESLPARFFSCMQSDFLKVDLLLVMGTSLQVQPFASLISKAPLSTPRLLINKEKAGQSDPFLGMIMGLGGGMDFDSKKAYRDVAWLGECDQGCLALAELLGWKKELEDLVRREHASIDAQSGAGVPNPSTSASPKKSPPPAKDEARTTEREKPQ

[5] = target: T1, NAD-dependent protein deacetylase sirtuin-1 (Homo sapiens); assay: Inhibition of recombinant N-terminal tagged human SIRT1 expressed in Escherichia coli at 300 uM using Fluor De Lys SIRT1 as substrate preincubated for 30 mins followed by substrate addition and measured after 1 hr in presence of NAD+ by fluorescence assay relative to control; settings: time 90.0 min; outline: as §1
[6] = target: T2, NAD-dependent protein deacetylase sirtuin-2 (Homo sapiens); assay: Inhibition of recombinant N-terminal tagged human SIRT2 expressed in Escherichia coli at 300 uM using Fluor De Lys SIRT2 as substrate preincubated for 30 mins followed by substrate addition and measured after 1 hr in presence of NAD+ by fluorescence assay relative to control; settings: time 90.0 min; outline: as §1
[7] = target: T3, NAD-dependent protein deacetylase sirtuin-3, mitochondrial (Homo sapiens) (UniProt Q9NTG7); assay: Inhibition of recombinant N-terminal tagged human SIRT3 (102 to 399 residues) expressed in Escherichia coli at 300 uM using Fluor De Lys SIRT2 as substrate preincubated for 30 mins followed by substrate addition and measured after 1 hr in presence of NAD+ by fluorescence assay relative to control; settings: time 90.0 min; outline: as §1
T3 sequence (whole entry): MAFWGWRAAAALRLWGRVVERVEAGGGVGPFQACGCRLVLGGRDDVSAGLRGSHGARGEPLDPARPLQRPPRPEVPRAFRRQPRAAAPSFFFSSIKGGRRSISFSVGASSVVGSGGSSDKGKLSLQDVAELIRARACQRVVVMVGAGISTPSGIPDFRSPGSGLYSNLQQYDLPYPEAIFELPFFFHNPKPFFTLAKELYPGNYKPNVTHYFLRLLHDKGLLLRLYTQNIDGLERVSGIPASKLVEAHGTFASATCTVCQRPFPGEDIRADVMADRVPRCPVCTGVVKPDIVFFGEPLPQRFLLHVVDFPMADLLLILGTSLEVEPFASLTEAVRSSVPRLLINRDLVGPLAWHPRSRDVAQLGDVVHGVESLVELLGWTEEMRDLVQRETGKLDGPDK

In the case of CC(C)N1CCN(C(=O)c2cccc(Oc3ccccc3)c2)CC1, the inhibition [1] is reported as 48.1%, the IC50 (MCF7 [2]) is reported as 465 µM and the IC50 (MCF7 [3]) is reported as 321 µM.
Work on O=C(Nc1ccc2ccccc2c1)c1cccc(Oc2ncccn2)c1 yielded an inhibition [1] of 36.1% and an inhibition [4] of 17.1%.
Work on O=C(c1ccc(Oc2ccccc2)cc1)N1CCc2ccccc2C1 yielded an inhibition [1] of 21.5%.
With NC(=O)c1ccc(NC(=O)c2ccc(Oc3ccccc3)cc2)cc1 the inhibition [1] was 46%, the IC50 (MCF7 [2]) was 524 µM and the IC50 (MCF7 [3]) was 356 µM.
Compound Cc1ccc(C(=O)Nc2ccc(S(=O)(=O)O)c3cc(S(=O)(=O)O)cc(S(=O)(=O)O)c23)cc1NC(=O)c1cccc(NC(=O)Nc2cccc(C(=O)Nc3cc(C(=O)Nc4ccc(S(=O)(=O)O)c5cc(S(=O)(=O)O)cc(S(=O)(=O)O)c45)ccc3C)c2)c1 has an inhibition [4] of 98.4%.
Cc1ccc(Oc2cccc(C(=O)N[C@@H](C)c3ccccc3)c2)nn1 gave an inhibition [5] of 31.4%, an inhibition [6] of 42.5% and an inhibition [7] of 18.2%. The IC50 (MCF7 [2]) was 328 µM and the IC50 (MCF7 [3]) was > 1000 µM.
CC(=O)c1ccc(NC(=O)c2ccc(Oc3ccccc3)cc2)cc1 was tested, and the inhibition [1] was 36.1%.
Compound CC(=O)c1ccc(NC(=O)c2cccc(Oc3ccccc3)c2)cc1 has an inhibition [4] of 11.1%.
In the case of ON=C(c1cccc(Oc2ccccc2)c1)N1CCc2ccccc2C1, the inhibition [1] is reported as 47.2%, the inhibition [4] is reported as 51.6% and the IC50 (MCF7 [2]) is reported as 41.1 µM. For the same compound, the IC50 (MCF7 [3]) was 33.1 µM.
O=C(c1cccc(Oc2ccccc2)c1)N1CCc2ccccc2C1 gave an inhibition [1] of 56.5%, an inhibition [4] of 10.8% and an IC50 (MCF7 [2]) of 159 µM. The IC50 (MCF7 [3]) was 147 µM.
